Laboratory results published in ChEMBL document CHEMBL5500359, “Identification of a new bisindolinone arresting IGROV1 cells proliferation” (Eur J Med Chem, 2024).

Tests used:
Assay type in all cases: functional
Prostatic carcinoma cell = test: Cytotoxicity against human Prostate carcinoma cells incubated for 48 hrs by SRB assay
Method in brief: (§1)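 NCI-60 five-concentration screen: lines seeded 5×10^3–4×10^4 cells/well depending on line; compound diluted in fresh medium at scalar concentrations 0–100 or 0–1000 μM; 48 h exposure, in situ fixation, sulforhodamine B protein staining, optical density read; GI50, TGI and LC50 per NCI procedures; panel mean = mean graph midpoint.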

Melanoma cell line = test: Cytotoxicity against human Melanoma cells incubated for 48 hrs by SRB assay; method in brief: as §1
NSCLC = test: Cytotoxicity against human NSCLC cells incubated for 48 hrs by SRB assay; method in brief: as §1

Structure (SMILES)	LC50 (Prostatic carcinoma cell) [µM]	LC50 (Melanoma cell line) [µM]	LC50 (NSCLC) [µM]
COc1ccc2c(c1)/C(=C\c1cc(C(C)(C)C)cc(/C=C3/C(=O)N(C)c4ccc(OC)cc43)c1O)C(=O)N2C	67.6	9.55	31.6
O=C1Nc2cccc(F)c2/C1=C\c1cccc(/C=C2/C(=O)Nc3cccc(F)c32)c1	18.6	9.33	33.1
CC(C)(C)c1cc(/C=C2/C(=O)Nc3ccc(F)cc32)c(O)c(/C=C2/C(=O)Nc3ccc(F)cc32)c1	4.74	33.9	47.9
CC(C)(C)c1cc(/C=C2/C(=O)Nc3cccc(F)c32)c(O)c(/C=C2/C(=O)Nc3cccc(F)c32)c1	36.3	13.2	15.8
COc1ccc2[nH]c(Cl)c(/C=C3/C(=O)N(C)c4cc5c(cc43)/C(=C\c3c(Cl)[nH]c4ccc(OC)cc34)C(=O)N5C)c2c1	7.94	12.9	24.6
CC(C)(C)c1cc(/C=C2/C(=O)Nc3cc(Cl)ccc32)c(O)c(/C=C2/C(=O)Nc3cc(Cl)ccc32)c1	38	30.9	47.9
Cc1cc2c(cc1O)/C(=C\c1cc(C(C)(C)C)cc(C=O)c1O)C(=O)N2	57.5	37.1	51.3
COc1cc2c(cc1C)NC(=O)/C2=C/c1ccc2ccc3ccc(/C=C4/C(=O)Nc5cc(C)c(OC)cc54)nc3c2n1		55	52.5
COc1cc2c(/C=C3/C(=O)N(C)c4cc5c(cc43)/C(=C\c3c(Cl)[nH]c4cc(C)c(OC)cc34)C(=O)N5C)c(Cl)[nH]c2cc1C	20.4	22.4	51.3
O=C1Nc2cc(Cl)ccc2/C1=C\c1cccc(/C=C2/C(=O)Nc3cc(Cl)ccc32)c1	28.2	19.5	45.7
COc1ccc2c(c1)/C(=C\c1ccc3ccc4ccc(/C=C5/C(=O)N(C)c6ccc(OC)cc65)nc4c3n1)C(=O)N2C	56.2	30.2	85.1
O=C1Nc2ccc(Cl)cc2/C1=C\c1ccc2ccc3ccc(/C=C4/C(=O)Nc5ccc(Cl)cc54)nc3c2n1		51.3	52.5
COc1cc2c(c(OC)c1OC)C(=Cc1cc(C(C)(C)C)cc(/C=C3\C(=O)Nc4cc(OC)c(OC)c(OC)c43)c1O)C(=O)N2	12.6	8.13	14.8
